The source made the active and inactive calls. The calls are words filed in the database; no cut-off is given here.
Columns and labels:
[1] = test system: Escherichia coli; assay: Inhibition of transglycosylase activity of Escherichia coli PBP1b assessed as remaining activity at 500 uM incubated for 30 mins by continous fluorescence assay
Outline: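 Continuous fluorescence TG assay at 30 °C with purified E. coli PBP1b (100 nM) and dansyl-lipid II (10 µM) plus 1 U muramidase (Cellosyl). Fluorescence (ex 355/em 536 nm) read for 30 min. Relative activity measured with compound at 500 µM.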

[2] = Inhibition of transglycosylase activity of Escherichia coli PBP1b incubated for 30 mins by continous fluorescence assay
[3] = test system: Staphylococcus aureus; assay: Antibacterial activity against Staphylococcus aureus ATCC 25923 assessed as no visual turbidity by broth microdilution method; format: functional
Outline: (§1)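 Mueller-Hinton broth microdilution per EUCAST/CLSI, 200 µL final volume. Compounds taken from 10 mg/mL DMSO stocks and diluted 20-fold in broth just before use. Inoculum was colonies from overnight plates, adjusted to 0.5 McFarland (about 1.10^8 CFU/mL) in 0.085% NaCl, then diluted 100-fold in broth. MIC was the lowest dilution with no visible turbidity.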

[4] = test system: Escherichia coli; assay: Antibacterial activity against Escherichia coli ATCC 8739 assessed as no visual turbidity by broth microdilution method; format: functional
Outline: (§2)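 Broth microdilution in Mueller-Hinton broth following the EUCAST/CLSI procedure. Compounds were made as 10 mg/mL DMSO stocks, diluted 20-fold in broth just before use. Inoculum: colonies suspended to 0.5 McFarland (~1×10^8 CFU/mL) in 0.085% NaCl, then diluted 100-fold in broth. MIC is the lowest dilution with no visible turbidity.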

[5] = test system: Staphylococcus aureus; assay: Antibacterial activity against methicillin-resistant Staphylococcus aureus ATCC 43300 assessed as no visual turbidity by broth microdilution method; format: functional; outline: as §1
[6] = test system: Enterococcus faecium; assay: Antibacterial activity against Enterococcus faecium ATCC 19434 assessed as no visual turbidity by broth microdilution method; format: functional; outline: as §2
[7] = test system: HEK293; assay: Cytotoxicity against HEK293 cells assessed as reduction in cell viability at 8 ug/ml after 24 hrs by MTS assay; format: cell-based; settings: human, hek293, 24 h
Outline: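 HEK293 cells grown in DMEM with 10% FBS, 2 mM glutamine and penicillin/streptomycin at 37 °C, 5% CO2. Cells seeded at 2×10^4 per well and allowed to adhere 24 h. Compound added at 8 µg/mL final from an 8 mg/mL DMSO stock, with vehicle controls, in triplicate for 24 h. Metabolic activity read by MTS (CellTiter 96 AQueous One).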

[8] = target: T1, Penicillin-binding protein 2 (Staphylococcus aureus, UniProt Q53729); assay: Inhibition of Staphylococcus aureus PBP2 transglycosylase activity after 30 mins by continous fluorescence assay
T1 sequence (Q53729 whole entry): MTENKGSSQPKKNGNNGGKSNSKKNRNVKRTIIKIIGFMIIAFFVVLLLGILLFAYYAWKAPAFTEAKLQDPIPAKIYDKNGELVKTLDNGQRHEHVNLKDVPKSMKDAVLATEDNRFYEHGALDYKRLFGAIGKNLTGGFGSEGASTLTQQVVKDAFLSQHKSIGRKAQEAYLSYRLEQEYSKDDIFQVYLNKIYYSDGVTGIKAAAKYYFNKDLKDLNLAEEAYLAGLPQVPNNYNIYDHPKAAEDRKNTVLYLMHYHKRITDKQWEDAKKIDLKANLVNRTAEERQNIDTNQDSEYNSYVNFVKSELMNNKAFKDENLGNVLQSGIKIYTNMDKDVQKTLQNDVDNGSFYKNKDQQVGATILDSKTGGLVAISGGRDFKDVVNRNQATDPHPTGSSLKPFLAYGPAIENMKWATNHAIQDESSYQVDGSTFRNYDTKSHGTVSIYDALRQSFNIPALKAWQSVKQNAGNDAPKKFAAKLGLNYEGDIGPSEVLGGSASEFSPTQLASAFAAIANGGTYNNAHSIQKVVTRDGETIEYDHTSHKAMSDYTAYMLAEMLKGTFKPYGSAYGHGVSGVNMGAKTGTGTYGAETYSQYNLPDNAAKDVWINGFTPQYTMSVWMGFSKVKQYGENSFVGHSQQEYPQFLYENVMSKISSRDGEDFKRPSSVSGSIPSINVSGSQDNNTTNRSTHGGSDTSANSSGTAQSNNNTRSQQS

[9] = Inhibition of Thermotoga maritima PBP1A transglycosylase activity after 30 mins by continous fluorescence assay
[10] = Inhibition of Enterococcus hirae PBP2 transglycosylase activity after 30 mins by continous fluorescence assay
[11] = Inhibition of Staphylococcus aureus mtgA after 30 mins by continous fluorescence assay
[12] = Binding affinity to lipid2 in carboxyfluorescein loaded DOPC large unilamellar vesicle assessed as inhibition of nisin-induced carboxyfluorescein leakage at 1.5 uM preincubated for 2 mins followed by nisin addition measured after 50 secs
Outline: (§3)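 DOPC LUVs (200-nm extrusion) containing 0.1 mol% lipid II and loaded with 50 mM CF, used at 20 µM lipid in 10 mM Tris, 150 mM NaCl, pH 7.5. Compound (from 1 mM DMSO stock) preincubated 2 min, then 20 nM nisin added. Leakage read at ex 492/em 516 nm and normalized to Triton X-100 total release. Residual nisin activity at 50 s is expressed relative to a no-compound control; run in triplicate.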

[13] = Binding affinity to lipid2 in carboxyfluorescein loaded DOPC large unilamellar vesicle assessed as inhibition of nisin-induced carboxyfluorescein leakage at 3 uM preincubated for 2 mins followed by nisin addition measured after 50 secs; outline: as §3

| SMILES | Activity [1] [%] | IC50 [2] [µM] | MIC ([3]; read-out: MIC) [µM] | MIC [4] [µM] | MIC [5] [µM] | MIC [6] [µM] | other results |
| --- | --- | --- | --- | --- | --- | --- | --- |
| COc1ccccc1Cn1cc(CCNC(=N)N)c2ccccc21 | 29 | > 250 | 89 | > 356 | 89 | 44 | – |
| NCCc1cn(Cc2ccc(F)c(F)c2)c2ccccc12 | 62 | > 250 | 198 | 198 | 397 | 198 | – |
| COc1ccc2c(c1)c(CCN)cn2Cc1ccc(F)c(F)c1 | 88 | – | – | – | – | – | – |
| CSc1ccc2c(c1)c(CCN)c(C)n2Cc1ccc(Cl)c(Cl)c1 [listing 1 of 3 here] | – | 21 | – | – | – | – | – |
| COc1ccc2c(c1)c(CCN)cn2Cc1ccc(C#N)cc1 | 105 | – | – | – | – | – | – |
| CSc1ccc2c(c1)c(CCN)c(C)n2Cc1ccc(Cl)c(Cl)c1 [listing 2 of 3 here] | – | 29 | – | 616 | 9.6 | 76 | MIC [3]: 16 µg/mL; Activity [7]: Toxic; IC50 [8]: 20.7 µM; IC50 [9]: 56 µM; IC50 [10]: 33 µM; IC50 [11]: 27 µM |
| COc1ccc(Cn2cc(CCNC(=N)N)c3ccccc32)cc1 | 67 | – | – | – | – | – | – |
| NCCc1cn(Cc2ccccc2)c2ccccc12 | 93 | – | – | – | – | – | – |
| N=C(N)NCCc1cn(Cc2cccc(Cl)c2)c2ccccc12 | 15 | 166 | 145 | 145 | 145 | 73 | – |
| COc1ccc2c(c1)c(CCNC(=N)N)cn2Cc1ccc(F)c(F)c1 | 28 | > 250 | 81 | 81 | 162 | 324 | – |
| COc1ccc(Cn2cc(CCN)c3ccccc32)cc1 | 80 | – | – | – | – | – | – |
| COc1ccc2c(c1)c(CCN)c(C)n2Cc1ccc(Cl)c(Cl)c1.Cl | 5 | 104 | 20 | 20 | 40 | 20 | Activity [7]: Toxic |
| NCCc1cn(Cc2ccc(F)cc2)c2ccccc12 | 97 | – | – | – | – | – | – |
| COc1cccc(Cn2cc(CCN)c3ccccc32)c1 | 86 | – | – | – | – | – | – |
| CSc1ccc2c(c1)c(CCN)c(C)n2Cc1ccccc1 | 31 | > 250 | 92 | 369 | 184 | 92 | – |
| COc1ccccc1Cn1cc(CCN)c2ccccc21 | 96 | – | – | – | – | – | – |

| SMILES | Activity [1] [%] | IC50 [2] [µM] | MIC ([3]; read-out: MIC) [µM] | MIC [4] [µM] | MIC [5] [µM] | MIC [6] [µM] | other results |
| --- | --- | --- | --- | --- | --- | --- | --- |
| N=C(N)NCCc1cn(Cc2ccccc2)c2ccccc12 | 73 | – | – | – | – | – | – |
| COc1ccc2c(c1)c(CCNC(=N)N)cn2Cc1ccc(Cl)c(Cl)c1.Cl | 9 | 50 | 19 | 37 | 19 | 19 | Activity [7]: Non-toxic; Activity [12]: Active |
| COc1ccc2c(c1)c(CCNC(=N)N)c(C)n2Cc1ccc(Cl)c(Cl)c1.Cl | 4 | 39 | 9.1 | 72 | 9.1 | 9.1 | inhibition [13]: > 90%; Activity [7]: Non-toxic; Activity [12]: Active |
| COc1ccc2c(c1)c(CCN)cn2Cc1ccc(Cl)c(Cl)c1.Cl | 24 | 193 | 83 | 166 | 83 | 83 | Activity [7]: Toxic |
| N=C(N)NCCc1cn(Cc2ccc(F)cc2)c2ccccc12 | 42 | > 250 | 92 | 184 | 369 | 184 | – |
| Cl.N=C(N)NCCc1cn(Cc2ccc(F)c(F)c2)c2ccccc12 | 10 | 97 | 44 | 44 | 88 | 88 | Activity [7]: Non-toxic |
| COc1ccc2c(c1)c(CCN)c(C)n2Cc1ccc(C#N)cc1 | 118 | – | – | – | – | – | – |
| N#Cc1cccc(Cn2cc(CCNC(=N)N)c3ccccc32)c1 | 79 | – | – | – | – | – | – |
| COc1ccc2c(c1)c(CCN)c(C)n2Cc1ccccc1 | 75 | – | – | – | – | – | – |
| Cl.NCCc1cn(Cc2ccc(Cl)c(Cl)c2)c2ccccc12 | 15 | 103 | 45 | 45 | 45 | 11 | Activity [7]: Toxic |
| NCCc1cn(Cc2cccc(Cl)c2)c2ccccc12 | 54 | > 250 | 100 | 100 | 100 | 100 | – |
| COc1cccc(Cn2cc(CCNC(=N)N)c3ccccc32)c1 | 55 | > 250 | 73 | 73 | 146 | 293 | – |
| COc1ccc2c(c1)c(CCN)c(C)n2Cc1ccc(F)c(F)c1 | 28 | > 250 | 174 | 174 | 174 | 174 | – |
| N#Cc1cccc(Cn2cc(CCN)c3ccccc32)c1 | 94 | – | – | – | – | – | – |
| Cl.N=C(N)NCCc1cn(Cc2ccc(Cl)c(Cl)c2)c2ccccc12 | 1 | 51 | 20 | 40 | 20 | 10 | Activity [7]: Non-toxic |
| CSc1ccc2c(c1)c(CCN)c(C)n2Cc1ccc(Cl)c(Cl)c1 [listing 3 of 3 here] | 1 | – | – | – | – | – | – |

Source: ChEMBL document CHEMBL3745642, “Structure-Activity Relationships of Novel Tryptamine-Based Inhibitors of Bacterial Transglycosylase” (J Med Chem, 2015)
